# Results taken from ChEMBL document CHEMBL5550111, “Design, synthesis and biological evaluation of aryloxy thiophosphoramidate triesters of anticancer nucleoside analogues” (Bioorg Med Chem, 2024).
# Key:
# OVCAR-3 [1] = experiment: Cytotoxicity against human OVCAR-3 cells assessed as inhibition of cell viability incubated for 72 hrs by MTS assay; format: functional, cell-based; conditions: OVCAR-3, 72 h
# Outline: (§1)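 Cells seeded at 0.5 to 100 × 10^3 per well the day before treatment, then exposed for 72 h to 9 serial concentrations (3.16-fold dilutions, top 198 μM), in duplicate. MTS added for a final 4 h at 37 °C and absorbance read. IC50 is the concentration giving 50% loss of viability. MI% is the maximum inhibition over the tested range.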
# HT-29 [2] = experiment: Cytotoxicity against human HT-29 cells assessed as maximum inhibition of cell viability upto 198 uM incubated for 72 hrs by MTS assay relative to control; format: functional; conditions: up to 198 µM
# Outline: (§2)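 Cells seeded at 0.5 to 100 × 10^3 per well the day before drug addition, then exposed to compound for 72 h. MTS added afterwards, with a further 4 h at 37 °C, and absorbance read. Tested in duplicate at 9 serial 3.16-fold dilutions, top concentration 198 μM. MI% is the maximum inhibition of viability across the tested range.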
# HepG2 [3] = experiment: Cytotoxicity against human HepG2 cells assessed as maximum inhibition of cell viability upto 198 uM incubated for 72 hrs by MTS assay relative to control; format: functional; conditions: up to 198 µM; outline: as §2
# OVCAR-3 [4] = experiment: Cytotoxicity against human OVCAR-3 cells assessed as maximum inhibition of cell viability upto 198 uM incubated for 72 hrs by MTS assay relative to control; format: functional; conditions: up to 198 µM; outline: as §2
# NCI-H1975 = experiment: Cytotoxicity against human NCI-H1975 cells assessed as maximum inhibition of cell viability upto 198 uM incubated for 72 hrs by MTS assay relative to control; format: functional; conditions: up to 198 µM; outline: as §2
# RPMI-8226 [5] = experiment: Cytotoxicity against human RPMI-8226 cells assessed as inhibition of cell viability incubated for 72 hrs by MTS assay; format: functional, cell-based; conditions: RPMI-8226, 72 h; outline: as §1
# RPMI-8226 [6] = experiment: Cytotoxicity against human RPMI-8226 cells assessed as maximum inhibition of cell viability upto 198 uM incubated for 72 hrs by MTS assay relative to control; format: functional; conditions: up to 198 µM; outline: as §2
# SK-MES-1 [7] = experiment: Cytotoxicity against human SK-MES-1 cells assessed as inhibition of cell viability incubated for 72 hrs by MTS assay; format: functional, cell-based; conditions: SK-MES-1, 72 h; outline: as §1
# COLO 205 [8] = experiment: Cytotoxicity against human COLO 205 cells assessed as maximum inhibition of cell viability upto 198 uM incubated for 72 hrs by MTS assay relative to control; format: functional; conditions: up to 198 µM; outline: as §2
# RT112/84 [9] = experiment: Cytotoxicity against human RT112/84 cells assessed as maximum inhibition of cell viability upto 198 uM incubated for 72 hrs by MTS assay relative to control; format: functional; conditions: up to 198 µM; outline: as §2
# HepG2 [10] = experiment: Cytotoxicity against human HepG2 cells assessed as inhibition of cell viability incubated for 72 hrs by MTS assay; format: functional, cell-based; conditions: HepG2, 72 h; outline: as §1
# COLO 205 [11] = experiment: Cytotoxicity against human COLO 205 cells assessed as inhibition of cell viability incubated for 72 hrs by MTS assay; format: functional, cell-based; conditions: COLO 205, 72 h; outline: as §1
# RT112/84 [12] = experiment: Cytotoxicity against human RT112/84 cells assessed as inhibition of cell viability incubated for 72 hrs by MTS assay; format: functional, cell-based; conditions: RT112/84, 72 h; outline: as §1
# SK-MES-1 [13] = experiment: Cytotoxicity against human SK-MES-1 cells assessed as maximum inhibition of cell viability upto 198 uM incubated for 72 hrs by MTS assay relative to control; format: functional; conditions: up to 198 µM; outline: as §2
# HT-29 [14] = experiment: Cytotoxicity against human HT-29 cells assessed as inhibition of cell viability incubated for 72 hrs by MTS assay; format: functional, cell-based; conditions: HT-29, 72 h; outline: as §1
# MIA PaCa-2 [15] = experiment: Cytotoxicity against human MIA PaCa-2 cells assessed as inhibition of cell viability incubated for 72 hrs by MTS assay; format: functional, cell-based; conditions: MIA PaCa-2, 72 h; outline: as §1
# MIA PaCa-2 [16] = experiment: Cytotoxicity against human MIA PaCa-2 cells assessed as maximum inhibition of cell viability upto 198 uM incubated for 72 hrs by MTS assay relative to control; format: functional; conditions: up to 198 µM; outline: as §2
# MDA-MB-231 [17] = experiment: Cytotoxicity against human MDA-MB-231 cells assessed as inhibition of cell viability incubated for 72 hrs by MTS assay; format: functional, cell-based; conditions: MDA-MB-231, 72 h; outline: as §1
# PANC-1 [18] = experiment: Cytotoxicity against human PANC-1 cells assessed as inhibition of cell viability incubated for 72 hrs by MTS assay; format: functional, cell-based; conditions: PANC-1, 72 h; outline: as §1
# BXPC-3 [19] = experiment: Cytotoxicity against human BXPC-3 cells assessed as inhibition of cell viability incubated for 72 hrs by MTS assay; format: functional, cell-based; conditions: BXPC-3, 72 h; outline: as §1
# [20] = Cytotoxicity against human T24/83 cells assessed as inhibition of cell viability incubated for 72 hrs by MTS assay; format: functional, cell-based; conditions: T24/83, 72 h; outline: as §1
# PC-3 [21] = experiment: Cytotoxicity against human PC-3 cells assessed as maximum inhibition of cell viability upto 198 uM incubated for 72 hrs by MTS assay relative to control; format: functional; conditions: up to 198 µM; outline: as §2
# BXPC-3 [22] = experiment: Cytotoxicity against human BXPC-3 cells assessed as maximum inhibition of cell viability upto 198 uM incubated for 72 hrs by MTS assay relative to control; format: functional; conditions: up to 198 µM; outline: as §2
# A2780 [23] = experiment: Cytotoxicity against human A2780 cells assessed as inhibition of cell viability incubated for 72 hrs by MTS assay; format: functional, cell-based; conditions: A2780, 72 h; outline: as §1
# MDA-MB-231 [24] = experiment: Cytotoxicity against human MDA-MB-231 cells assessed as maximum inhibition of cell viability upto 198 uM incubated for 72 hrs by MTS assay relative to control; format: functional; conditions: up to 198 µM; outline: as §2
# PC-3 [25] = experiment: Cytotoxicity against human PC-3 cells assessed as inhibition of cell viability incubated for 72 hrs by MTS assay; format: functional, cell-based; conditions: PC-3, 72 h; outline: as §1
# PANC-1 [26] = experiment: Cytotoxicity against human PANC-1 cells assessed as maximum inhibition of cell viability upto 198 uM incubated for 72 hrs by MTS assay relative to control; format: functional; conditions: up to 198 µM; outline: as §2
# A2780 [27] = experiment: Cytotoxicity against human A2780 cells assessed as maximum inhibition of cell viability upto 198 uM incubated for 72 hrs by MTS assay relative to control; format: functional; conditions: up to 198 µM; outline: as §2
SMILES,IC50 (OVCAR-3 [1]) [nM],Imax (HT-29 [2]) [%],Imax (HepG2 [3]) [%],Imax (OVCAR-3 [4]) [%],Imax (NCI-H1975) [%],IC50 (RPMI-8226 [5]) [nM],Imax (RPMI-8226 [6]) [%],IC50 (SK-MES-1 [7]) [nM],Imax (COLO 205 [8]) [%],Imax (RT112/84 [9]) [%],IC50 (HepG2 [10]) [nM],IC50 (COLO 205 [11]) [nM],IC50 (RT112/84 [12]) [nM],Imax (SK-MES-1 [13]) [%],IC50 (HT-29 [14]) [nM],IC50 (MIA PaCa-2 [15]) [nM],Imax (MIA PaCa-2 [16]) [%],IC50 (MDA-MB-231 [17]) [nM],IC50 (PANC-1 [18]) [nM],IC50 (BXPC-3 [19]) [nM],also measured
Nc1nc(=O)n([C@H]2C[C@H](O)[C@@H](CO)O2)cc1F,740,83,67,58,91,11800,100,90,88,67,53900,20,90,67,130,300,85,,,,
C[C@H](NP(=O)(OC[C@H]1O[C@@H](n2ccc(N)nc2=O)C(F)(F)[C@@H]1O)Oc1ccccc1)C(=O)OCc1ccccc1 (stereo partly drawn) [FOSGEMCITABINE PALABENAMIDE],119000,64,57,16,,,,110,72,79,1160,1820,110,79,480,120,69,1000,3960,330,IC50 [20]: 50 nM; Imax (PC-3 [21]): 65%; Imax (BXPC-3 [22]): 64%; IC50 (A2780 [23]): 270 nM; Imax (MDA-MB-231 [24]): 71%; IC50 (PC-3 [25]): 1090 nM; Imax (PANC-1 [26]): 45%; Imax (A2780 [27]): 76%
C[C@H](NP(=O)(OC[C@H]1O[C@@H](n2cc(F)c(=O)[nH]c2=O)C[C@@H]1O)Oc1cccc2ccccc12)C(=O)OCc1ccccc1 (stereo partly drawn) [FOSIFLOXURIDINE NAFALBENAMIDE],6910,81,62,92,72,5900,93,320,,77,24500,140,320,77,520,1470,96,,,,
Nc1ccn([C@@H]2O[C@H](CO)[C@@H](O)C2(F)F)c(=O)n1 [GEMCITABINE],67200,64,53,35,,,,1220,86,88,16700,110,1220,88,70,40,68,3700,680,1810,IC50 [20]: < 20 nM; Imax (PC-3 [21]): 61%; Imax (BXPC-3 [22]): 79%; IC50 (A2780 [23]): 320 nM; Imax (MDA-MB-231 [24]): 74%; IC50 (PC-3 [25]): 460 nM; Imax (PANC-1 [26]): 43%; Imax (A2780 [27]): 85%
